Data as given in ChEMBL document CHEMBL3098122, “Synthesis, biological activity and structure-activity relationships of new benzoic acid-based protein tyrosine phosphatase inhibitors endowed with insulinomimetic effects in mouse C2C12 skeletal muscle cells” (Eur J Med Chem, 2014).
Activity calls are given as the source filed them. The rule behind the calls is not given here.

How the values were obtained:
[1] = biological target: T1, Tyrosine-protein phosphatase non-receptor type 1 (Homo sapiens) (UniProt P18031); assay: Reversible inhibition of human recombinant PTP1B expressed in Escherichia coli TB1 using p-nitrophenylphosphate as substrate assessed as residual activity at 25 times IC50 after 1 hr measured after 400 fold dilution
T1 sequence (whole entry): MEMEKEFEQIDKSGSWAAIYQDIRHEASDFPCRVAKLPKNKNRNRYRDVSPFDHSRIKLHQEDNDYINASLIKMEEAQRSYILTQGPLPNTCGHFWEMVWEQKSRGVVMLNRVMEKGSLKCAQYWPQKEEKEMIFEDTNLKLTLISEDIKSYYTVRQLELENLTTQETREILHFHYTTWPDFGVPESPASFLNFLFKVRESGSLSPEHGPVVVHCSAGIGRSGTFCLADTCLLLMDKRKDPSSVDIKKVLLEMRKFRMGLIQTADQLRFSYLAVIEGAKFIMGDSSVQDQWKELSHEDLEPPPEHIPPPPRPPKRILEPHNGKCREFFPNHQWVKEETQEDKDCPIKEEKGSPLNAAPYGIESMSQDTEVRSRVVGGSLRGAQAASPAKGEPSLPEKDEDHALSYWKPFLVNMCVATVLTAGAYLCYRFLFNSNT
Procedure, shortened: (§1)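 Reversibility: PTP1B preincubated 1 h at 37 °C with at least 25-fold […], DMSO in controls; mixture then diluted 400-fold in assay buffer and residual activity measured on p-nitrophenylphosphate; three replicates, mean ± SE.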

Homo sapiens [2] = organism: Homo sapiens; assay: Selectivity ratio of IC50 for human recombinant LMW-PTP IF1 to IC50 for human recombinant PTP1B
[3] = biological target: T2, Tyrosine-protein phosphatase non-receptor type 1 (Homo sapiens, UniProt P18031); assay: Inhibition of human recombinant PTP1B expressed in Escherichia coli TB1 using p-nitrophenylphosphate as substrate
T2 sequence (P18031 whole entry): T1 sequence (whole entry)

[4] = biological target: T3, Low molecular weight phosphotyrosine protein phosphatase (Homo sapiens, UniProt P24666); assay: Inhibition of human recombinant LMW-PTP IF1 expressed in Escherichia coli TB1 using p-nitrophenylphosphate as substrate
T3 sequence (P24666 whole entry): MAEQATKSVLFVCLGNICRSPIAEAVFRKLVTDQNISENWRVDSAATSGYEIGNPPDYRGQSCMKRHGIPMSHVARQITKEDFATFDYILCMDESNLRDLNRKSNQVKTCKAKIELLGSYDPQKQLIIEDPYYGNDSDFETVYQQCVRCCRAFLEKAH

[5] = Cytotoxicity against mouse C2C12 cells expressing PTP1B, TC-PTP, LMW-PTP and insulin receptor assessed as cell viability after 2 hrs by MTT assay; format: cell-based; parameters: concentration or dose not given beside the values; settings: read-out: Activity
Procedure, shortened: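 C2C12 myoblasts differentiated 4 days in DMEM with 2% horse serum, serum-starved 20 h; myotubes then given MTT (0.5 mg/ml final) for 2 h at 37 °C, lysed in DMSO, formazan read at 570 nm; three replicates relative to control.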

[6] = biological target: T4, Tyrosine-protein phosphatase non-receptor type 2 (Homo sapiens, UniProt P17706); assay: Inhibition of TC-PTP (unknown origin) purchased from New England Biolabs using p-nitrophenylphosphate as substrate
T4 sequence (P17706 whole entry): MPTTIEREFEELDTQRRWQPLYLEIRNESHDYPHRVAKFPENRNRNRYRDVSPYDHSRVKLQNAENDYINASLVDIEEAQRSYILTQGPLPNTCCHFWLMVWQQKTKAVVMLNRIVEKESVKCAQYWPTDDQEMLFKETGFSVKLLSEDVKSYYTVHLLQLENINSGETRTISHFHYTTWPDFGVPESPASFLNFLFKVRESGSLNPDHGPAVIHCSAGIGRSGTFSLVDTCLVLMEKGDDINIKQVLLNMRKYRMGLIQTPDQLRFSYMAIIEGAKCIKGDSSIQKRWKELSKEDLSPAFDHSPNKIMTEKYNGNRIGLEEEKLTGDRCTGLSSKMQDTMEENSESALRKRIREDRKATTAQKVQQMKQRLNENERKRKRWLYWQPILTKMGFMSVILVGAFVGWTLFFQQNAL

[7] = biological target: T5, Tyrosine-protein phosphatase non-receptor type 1 (Mus musculus) (UniProt P35821); assay: Inhibition of PTP1B in mouse C2C12 cells assessed as increase of insulin receptor beta phosphorylation at 25 uM after 90 mins; format: cell-based
T5 sequence (whole entry): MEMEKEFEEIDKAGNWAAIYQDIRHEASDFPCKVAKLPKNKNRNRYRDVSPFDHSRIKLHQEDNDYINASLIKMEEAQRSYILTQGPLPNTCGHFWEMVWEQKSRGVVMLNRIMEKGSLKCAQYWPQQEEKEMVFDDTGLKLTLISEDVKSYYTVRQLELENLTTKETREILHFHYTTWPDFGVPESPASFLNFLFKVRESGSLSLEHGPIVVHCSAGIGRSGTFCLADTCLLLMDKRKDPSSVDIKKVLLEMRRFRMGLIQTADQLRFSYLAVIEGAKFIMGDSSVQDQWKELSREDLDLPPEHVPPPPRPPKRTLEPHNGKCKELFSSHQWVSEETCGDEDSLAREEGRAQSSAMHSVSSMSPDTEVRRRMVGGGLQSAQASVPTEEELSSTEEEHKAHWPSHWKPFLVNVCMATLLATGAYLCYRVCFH
Procedure, shortened: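 Differentiated, 20 h serum-starved C2C12 myotubes exposed to 25 µM compound (DMSO 1.2% final) for 90 min at 37 °C, insulin 10 nM 30 min as positive control; lysates run on SDS-PAGE, Western blot for phospho-insulin receptor β with actin loading control, densitometry; three replicates, p<0.05 versus control.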

[8] = biological target: T2, Tyrosine-protein phosphatase non-receptor type 1; assay: Mixed type inhibition of human recombinant PTP1B expressed in Escherichia coli TB1 using p-nitrophenylphosphate as substrate by Double reciprocal plot analysis
Procedure, shortened: (§2)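 PTP1B (human, GST fusion from pGEX-2T in E. coli TB1, thrombin-cleaved, gel-filtered) assayed at 37 °C, pH 7.0 β,β-dimethylglutarate buffer with 1 mM EDTA and 5 mM DTT, p-nitrophenylphosphate at seven final concentrations (0.5–25 mM) with increasing inhibitor; KOH-stopped, A400. Inhibition type from double reciprocal plots; Ki from apparent Km vs inhibitor concentration; triplicate initial rates.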

Homo sapiens [9] = organism: Homo sapiens; assay: Selectivity ratio of IC50 for human recombinant LMW-PTP IF2 to IC50 for human recombinant PTP1B
[10] = biological target: T3, Low molecular weight phosphotyrosine protein phosphatase; assay: Inhibition of human recombinant LMW-PTP IF2 expressed in Escherichia coli TB1 using p-nitrophenylphosphate as substrate
Homo sapiens [11] = organism: Homo sapiens; assay: Selectivity ratio of IC50 for human recombinant LMW-PTP IF2 to IC50 for human recombinant LMW-PTP IF1
Homo sapiens [12] = organism: Homo sapiens; assay: Selectivity ratio of IC50 for TC-PTP (unknown origin) to IC50 for human recombinant PTP1B
Procedure, shortened: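 Commercial T-cell PTP assayed on p-nitrophenylphosphate at 37 °C, pH 7.0 β,β-dimethylglutarate buffer with 1 mM EDTA and 5 mM DTT; stopped with 1 M KOH, absorbance at 400 nm; IC50 from ratio of activity with and without inhibitor versus inhibitor concentration. Ratio lines pair this with recombinant human PTP1B measured the same way.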

[13] = biological target: T5, Tyrosine-protein phosphatase non-receptor type 1 (Mus musculus); assay: Inhibition of PTP1B in mouse C2C12 cells assessed as increase of 2-deoxy-D-1,2-[3H]-glucose at 25 uM after 90 mins by beta-scintillation counting; format: cell-based
Procedure, shortened: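 Serum-starved differentiated C2C12 myotubes treated 90 min with 25 µM compound (1.2% DMSO) or 30 min with 10 nM insulin, then 0.1 µCi 2-deoxy-D-[1,2-3H]glucose in Ringer-Hepes for 15 min at 37 °C; cold PBS wash, 0.2 M NaOH lysis, scintillation counting normalized to Bradford protein; three replicates.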

[14] = biological target: T1, Tyrosine-protein phosphatase non-receptor type 1 (Homo sapiens); assay: Partial reversible inhibition of human recombinant PTP1B expressed in Escherichia coli TB1 using p-nitrophenylphosphate as substrate assessed as residual activity at 25 times IC50 after 1 hr measured after 400 fold dilution; procedure, shortened: as §1
[15] = biological target: T2, Tyrosine-protein phosphatase non-receptor type 1; assay: Competitive inhibition of human recombinant PTP1B expressed in Escherichia coli TB1 using p-nitrophenylphosphate as substrate by Double reciprocal plot analysis; procedure, shortened: as §2

| Activity [1] [%] | Ratio IC50 (Homo sapiens [2]) | IC50 [3] [µM] | IC50 [4] [µM] | IC50 [6] [µM] | inhibition [7] | Ki [8] [µM] | Ratio IC50 (Homo sapiens [9]) | IC50 [10] [µM] | Ratio IC50 (Homo sapiens [11]) | Ratio IC50 (Homo sapiens [12]) | inhibition [13] | Activity [14] [%] | Ki [15] [µM] | Compound | viability at 2 h [5] [%] |
| --- | --- | --- | --- | --- | --- | --- | --- | --- | --- | --- | --- | --- | --- | --- | --- |
| 80 | > 2 | 2.8 | 10.7 | 3.4 | Active | 1.5 | > 2 | 19.7 | > 2 | – | – | – | – | COc1cc(/C=C2\S/C(=N\c3ccccc3)N(Cc3ccc(C(=O)O)cc3)C2=O)ccc1OCCc1ccccc1 | ≥ 80 |
| – | > 2 | 4.6 | 10.9 | 1.9 | – | – | > 2 | 26.8 | > 2 | – | inactive | 50 | – | O=C(O)c1ccc(CN2C(=O)/C(=C/c3cccc(OCCc4ccccc4)c3)S/C2=N\c2ccccc2)cc1 | ≥ 80 |
| 80 | > 2 | 1.6 | 4.5 | 5.1 | – | – | > 2 | 10 | > 2 | 2 | inactive | – | – | COc1cc(/C=C2\S/C(=N\c3ccccc3)N(Cc3ccc(C(=O)O)cc3)C2=O)ccc1OCc1ccccc1 | ≥ 80 |
| 80 | > 2 | 1.7 | 17.2 | 4.3 | Active | – | > 2 | > 50 | > 2 | 2 | – | – | 1.5 | COc1ccc(/C=C2\S/C(=N\c3ccccc3)N(Cc3ccc(C(=O)O)cc3)C2=O)cc1OCCc1ccccc1 | ≥ 80 |
| – | > 2 | 3.9 | 9.1 | 4 | – | – | > 2 | > 50 | > 2 | – | – | 50 | – | COc1ccc(/C=C2\S/C(=N\c3ccccc3)N(Cc3ccc(C(=O)O)cc3)C2=O)cc1OCc1ccccc1 | ≥ 80 |

Second part, the compound before the results:

| Compound | Activity [1] [%] | Ratio IC50 (Homo sapiens [2]) | IC50 [3] [µM] | IC50 [4] [µM] | IC50 [6] [µM] | inhibition [7] | Ki [8] [µM] | Ratio IC50 (Homo sapiens [9]) | IC50 [10] [µM] | Ratio IC50 (Homo sapiens [11]) | Ratio IC50 (Homo sapiens [12]) | inhibition [13] | Activity [14] [%] | Ki [15] [µM] | viability at 2 h [5] [%] |
| --- | --- | --- | --- | --- | --- | --- | --- | --- | --- | --- | --- | --- | --- | --- | --- |
| O=C(O)c1ccc(CN2C(=O)S/C(=C\c3ccc(OCCc4ccccc4)cc3)C2=O)cc1 | 80 | > 2 | 2.6 | 20.1 | 5.9 | – | 2.3 | > 2 | > 50 | > 2 | 2 | – | – | – | ≥ 80 |
| COc1cc(/C=C2\SC(=O)N(Cc3ccc(C(=O)O)cc3)C2=O)ccc1OCc1ccccc1 | 80 | > 2 | 4.6 | 10.3 | 3.5 | Active | – | > 2 | > 50 | > 2 | – | – | – | – | ≥ 80 |
| O=C(O)c1ccc(CN2C(=O)S/C(=C\c3ccc(OCc4ccccc4)c(F)c3)C2=O)cc1 | 80 | > 2 | 7.5 | 34.3 | 10.8 | Active | – | > 2 | > 50 | > 2 | – | – | – | – | ≥ 80 |
| COc1ccc(/C=C2\SC(=O)N(Cc3ccc(C(=O)O)cc3)C2=O)cc1OCCc1ccccc1 | 80 | – | 24.6 | > 50 | 16.9 | Active | – | – | > 50 | > 2 | – | – | – | – | ≥ 80 |
| O=C(O)c1ccc(CN2C(=O)/C(=C/c3ccc(OCCc4ccccc4)cc3)S/C2=N\c2ccccc2)cc1 | – | > 2 | 1.5 | 4 | 0.7 | Active | 0.5 | > 2 | 8.9 | > 2 | – | – | 50 | – | ≥ 80 |
| COc1ccc(/C=C2\SC(=O)N(Cc3ccc(C(=O)O)cc3)C2=O)cc1OCc1ccccc1 | 80 | > 2 | 4 | 22.3 | 12.7 | Active | – | > 2 | > 50 | > 2 | 2 | – | – | – | ≥ 80 |
| O=C(O)c1ccc(CN2C(=O)S/C(=C\c3cccc(OCCc4ccccc4)c3)C2=O)cc1 | 80 | > 2 | 9.5 | 20.1 | 7.3 | – | – | > 2 | > 50 | > 2 | – | Active | – | – | 60 |
| O=C(O)c1ccc(CN2C(=O)/C(=C/c3ccc(OCc4ccccc4)c(F)c3)S/C2=N\c2ccccc2)cc1 | – | > 2 | 2.2 | 3.3 | 0.8 | Active | – | > 2 | 15.5 | > 2 | – | Active | 50 | – | ≥ 80 |
